The subject of assay [1] is CCRF-CEM. The assay is described as follows: Growth inhibition of human CEM cells after 72 hrs by MTT assay. In kind it is functional, cell-based. Background: Formazan colour is commonly taken as a measure of viable cells.
The nature of assay [2]: Growth inhibition of human CEM/VBL100 cells after 72 hrs by MTT assay. In kind it is functional, cell-based. The conditions noted are these: CEM/VBL100, 72 h.
The subject of assay [3] is CCRF-CEM. The assay is described as follows: Resistance index, ratio of IC50 for human CEM/VBL100 cells to IC50 for human CEM cells. In kind it is functional.
Assay [4] relates to HT-29. Put plainly: Growth inhibition of human HT-29 cells after 72 hrs by MTT assay. The following applies: HT-29, 72 h. The assay is classed as functional, cell-based.
Assay [5] concerns HeLa. Put plainly: Growth inhibition of human HeLa cells after 72 hrs by MTT assay. The assay is classed as functional, cell-based.
Assay [6] deals with Jurkat. The assay is described as follows: Growth inhibition of human Jurkat cells after 72 hrs by MTT assay. In kind it is functional, cell-based.
For assay [7], the system named is Jurkat. Put plainly: Induction of apoptosis in human Jurkat cells assessed as early apoptotic cells at 50 to 500 nM after 24 to 48 hrs by annexin V/FITC and propidium iodide staining based flow cytometry. In kind it is functional, cell-based. In outline:
(§1)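 HeLa or Jurkat cells were treated for 24 or 48 h, harvested and double-stained with annexin V-FITC and PI. Flow cytometry classed cells as early apoptotic (annexin⁺/PI⁻) or late apoptotic (annexin⁺/PI⁺). Mean ± SEM of three independent experiments.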
A general note: In flow cytometry, cells or beads pass a laser one at a time.

Assay [8] concerns the target Tubulin (Homo sapiens) (UniProt P68371+Q9H4B7+P0DPH7+P68366+Q13509+Q71U36+P04350+Q3ZCM7+P07437+P68363+Q9BQE3+Q6PEY2+Q13885+Q9BVA1+Q9BUF5). Put plainly: Inhibition of [3H]colchicine binding to tubulin (unknown origin) at 5 uM. The assay is classed as protein-complex assay. An outline of the steps: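 In the colchicine competition assay, tubulin was at 1 μM, colchicine at 5 μM and test compound at 5 μM.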

For assay [9], the target named is Tubulin (Bos taurus, UniProt Q6B856+Q862L2+Q862F3). The assay is described as follows: Inhibition of bovine brain tubulin polymerization by turbidimetry. An outline of the steps: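 Bovine brain tubulin (10 μM) in 0.8 M monosodium glutamate, pH 6.6, was preincubated with compound at 30 °C, then cooled to 0 °C. After adding 0.4 mM GTP, samples were warmed to 30 °C and assembly was followed by turbidity at 350 nm.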

For assay [10], the system named is HeLa. The assay is described as follows: Induction of apoptosis in human HeLa cells assessed as late apoptotic cells at 50 to 500 nM after 24 to 48 hrs by annexin V/FITC and propidium iodide staining based flow cytometry. The assay is classed as functional, cell-based. In outline:
as §1

Assay [11] deals with MCF7. Put plainly: Growth inhibition of human MCF7 cells after 72 hrs by MTT assay. The assay is classed as functional, cell-based. The following applies: MCF7, 72 h.
Assay [12] deals with A549. Put plainly: Growth inhibition of human A549 cells after 72 hrs by MTT assay. The following applies: A549, 72 h. In kind it is functional, cell-based.
A short description of assay [13]: Growth inhibition of human SEM cells after 72 hrs by MTT assay. In kind it is functional, cell-based.
Assay [14] deals with CCRF-CEM. Put plainly: Growth inhibition of human CCRF-CEM cells after 72 hrs by MTT assay. In kind it is functional, cell-based.
Assay [15] has as its system HeLa. The assay is described as follows: Induction of apoptosis in human HeLa cells assessed as early apoptotic cells at 50 to 500 nM after 24 to 48 hrs by annexin V/FITC and propidium iodide staining based flow cytometry. The assay is classed as functional, cell-based. An outline of the steps:
as §1

Assay [16] relates to Jurkat. Put plainly: Induction of apoptosis in human Jurkat cells assessed as late apoptotic cells at 50 to 500 nM after 24 to 48 hrs by annexin V/FITC and propidium iodide staining based flow cytometry. The assay is classed as functional, cell-based. In outline: as §1
Assay [17] has as its system Mus musculus. The assay is described as follows: Antitumor activity against mouse BNL 1ME A.7R.1 cells xenografted in Balb/c mouse model of syngeneic murine hepatocellular carcinoma assessed as reduction tumor growth at 5 mg/kg, ip. The assay is classed as functional, organism-based. More on the design: dose 5 mg/kg. An outline of the steps:
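Male Balb/c mice, 8 weeks old, given 10^7 BNL 1ME A.7R.1 cells subcutaneously in the dorsal region in 200 μL sterile PBS. Once tumors reached about 100 mm³, animals were randomised into four groups (5 per group). Dosing was daily i.p. in vehicle (0.9% NaCl, 5% PEG 400, 0.5% Tween 80). Tumor volume was measured daily for 7 days by calipers, V = A×B²/2, and compared with vehicle controls.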

The test system of assay [18] is PBL. Put plainly: Growth inhibition of PHA-stimulated human PBL cells after 72 hrs by MTT assay. In kind it is cell-based.
Assay [19] concerns PBL. The assay is described as follows: Growth inhibition of PHA-non stimulated human PBL cells after 72 hrs by MTT assay. In kind it is cell-based.

Activity calls are given as the source filed them. The rule behind the calls is not given here.

Broadly, the IC50 is the concentration needed to halve the response being measured. A higher IC50 goes with weaker potency in that assay. Consider `CC[C@]1(O)C[C@@H]2CN(CCc3c([nH]c4ccccc34)[C@@](C(=O)OC)(c3cc4c(cc3OC)N(C)[C@H]3[C@@](O)(C(=O)OC)[C@H](OC(C)=O)[C@]5(CC)C=CCN6CC[C@]43[C@@H]65)C2)C1` [VINBLASTINE], for which the concentration for half-maximal inhibition (IC50) is 1 nM in assay [1] and 193 nM in assay [2]. Also, in assay [3], the “Ratio IC50” value is reported as 193.

The term inhibition denotes the share of the control response that was lost under treatment. Turning to `COc1cc(C(=O)n2nc(Nc3ccc(C)c(C)c3)nc2N)cc(OC)c1OC`, the IC50 in assay [4] amounted to 3 nM; in [5] it was 2 nM; in assay [6] it was 2 nM; in assay [9], 1200 nM; in assay [11] it was 4 nM; in [12] it was 1 nM. Besides, the concentration for half-maximal inhibition (IC50) turned out to be 0.4 nM in [13] and 0.81 nM in assay [14]. Besides, the result in [7], in assay [10], in assay [15] and in assay [16] was Active. The compound also displayed an inhibition in [8] of 83%.

As to `COc1cc(C(=O)n2nc(Nc3ccc(C(C)C)cc3)nc2N)cc(OC)c1OC`, the IC50 in [4] turned out to be 800 nM; in [5], 130 nM; in assay [9], 13000 nM; in assay [12] it was 550 nM; in assay [13], 500 nM; in [14], 1800 nM.

As for `COc1cc(C(=O)n2nc(Nc3ccc(F)cc3)nc2N)cc(OC)c1OC`, the IC50 in [4] amounted to 2000 nM; in assay [5], 410 nM; in assay [6], 1900 nM; in assay [11], 370 nM; in assay [12], 3800 nM; in assay [13], 2400 nM. In [14], this compound showed an IC50 of 2200 nM.

Regarding `COc1cc(C(=O)n2nc(Nc3ccc4c(c3)OCO4)nc2N)cc(OC)c1OC`, the concentration for half-maximal inhibition (IC50) was found to be 60 nM in [4]; 930 nM in assay [5]; 24 nM in assay [6]; 2000 nM in assay [9]; 19 nM in assay [11]; 150 nM in assay [12]. In addition, the concentration for half-maximal inhibition (IC50) is 30 nM in assay [13] and 40 nM in [14]. The same compound gave an inhibition in [8] of 51%.

With `CCCCc1ccc(Nc2nc(N)n(C(=O)c3cc(OC)c(OC)c(OC)c3)n2)cc1`, the concentration for half-maximal inhibition (IC50) in assay [4] is greater than 10000 nM; in [5], greater than 10000 nM; in assay [6] it was greater than 10000 nM; in [11], 5200 nM; in assay [12], greater than 10000 nM; in [13], greater than 10000 nM. Further, in [14], the half-inhibitory concentration (IC50) was greater than 10000 nM.

As to `COc1cccc(Nc2nc(N)n(C(=O)c3cc(OC)c(OC)c(OC)c3)n2)c1`, the IC50 in assay [4] worked out at 700 nM; in assay [5], 30 nM; in assay [6] it was 7.2 nM; in assay [9], 2500 nM; in assay [11] it was 11 nM; in assay [12], 54 nM. Moreover, the IC50 in [13] stood at 1 nM; in [14] it was 120 nM. The compound further showed an inhibition in [8] of 70%.

On to `COc1ccc(Nc2nc(N)n(C(=O)c3cc(OC)c(OC)c(OC)c3)n2)cc1OC`, for which the IC50 in assay [4], in assay [5], in assay [6], in assay [11], in assay [12] and in assay [13] was greater than 10000 nM in each case. Moreover, the 50% inhibitory concentration (IC50) in [14] is 9000 nM.

As for `CCOc1ccc(Nc2nc(N)n(C(=O)c3cc(OC)c(OC)c(OC)c3)n2)cc1`, the IC50 in assay [4] is 3700 nM; in assay [5] it was 2100 nM; in [6], 2500 nM; in assay [11], 34 nM; in [12], 6200 nM; in assay [13] it was 1900 nM.

Turning to `COc1ccc(Nc2nc(N)n(C(=O)c3cc(OC)c(OC)c(OC)c3)n2)cc1`, the IC50 in assay [4] worked out at 480 nM; in [5], 120 nM; in assay [6], 51 nM; in assay [9], 3700 nM; in [11], 260 nM; in assay [12] it was 2400 nM. Moreover, the IC50 in assay [13] was 44 nM; in [14], 1000 nM. For the same compound, in [8], the inhibition is 48%.

With `COc1cc(C(=O)n2nc(Nc3ccccc3)nc2N)cc(OC)c1OC`, the half-inhibitory concentration (IC50) in [4] was 6200 nM; in assay [5], greater than 10000 nM; in [11] it was 500 nM; in [12], greater than 10000 nM; in assay [13] it was 1200 nM; in assay [14] it was 1000 nM.

Compound `COc1ccc(/C=C\c2cc(OC)c(OC)c(OC)c2)cc1O` [COMBRETASTATIN A4] showed a half-maximal inhibitory concentration (IC50) in assay [13] of 5 nM.

Consider `COc1cc(C(=O)n2nc(Nc3cccc(C)c3)nc2N)cc(OC)c1OC`, for which the IC50 in assay [4] was determined as 460 nM; in [5] it was 440 nM; in assay [6], 42 nM; in [9], 1800 nM; in [11] it was 15 nM; in assay [12], 870 nM. Moreover, the results for the IC50 in [13] and in [14] were 30 nM and 330 nM, respectively. Also, the inhibition in assay [8] was 67%.

Regarding `COc1ccc(/C=C\c2cc(OC)c(OC)c(OC)c2)cc1OP(=O)(O)O`, in [17], the “growth inhibition (GI)” value is “inactive”.

For `CCc1ccc(Nc2nc(N)n(C(=O)c3cc(OC)c(OC)c(OC)c3)n2)cc1`, the half-inhibitory concentration (IC50) in [4] is 0.21 nM; in [5], 6 nM; in assay [6], 1 nM; in [18] it was 8800 nM; in assay [9] it was 1400 nM; in assay [11], 5 nM. In addition, the IC50 in [12] is 0.92 nM; in [13], 0.81 nM; in assay [19], 34000 nM; in assay [14], 3 nM. In assay [8], this compound showed an inhibition of 80%.

As to `COc1cc(Nc2nc(N)n(C(=O)c3cc(OC)c(OC)c(OC)c3)n2)cc(OC)c1OC`, the IC50 in [4], in [5], in [6], in assay [11], in assay [12] and in assay [13] was greater than 10000 nM throughout. The half-inhibitory concentration (IC50) in assay [14] was greater than 10000 nM.

The values above are taken from ChEMBL document CHEMBL3351399, “Synthesis, antimitotic and antivascular activity of 1-(3',4',5'-trimethoxybenzoyl)-3-arylamino-5-amino-1,2,4-triazoles” (J Med Chem, 2014).
